This is an account of results in ChEMBL document CHEMBL1123755, “Conformationally defined adrenergic agents. 5. Resolution, absolute configuration, and pharmacological characterization of the enantiomers of 2-(5,6-dihydroxy-1,2,3,4-tetrahydro-1-naphthyl)imidazoline: a potent agonist at alpha-adrenoceptors” (J Med Chem, 1987).

Assay [1] is described as follows: E max value expressed as percent maximum response of the tissue(rabbit aorta) to norepinephrine. In kind it is tissue-based. The method, boiled down: (§1)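 Helical rabbit aortic strip in 10-mL bath of Krebs buffer (pH 7.4, 37 ± 0.5 °C), 2 g initial tension, force-transducer contraction. Cumulative dose–response to NE (10⁻⁸ to 10⁻³ M), each dose to plateau. Washed every 10–15 min for 60–90 min and reset to 2 g before the test compound series. Molar ED50; index = ED50 NE / ED50 compound; Emax as % of NE maximum.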

Assay [2] in a line: Ratio of ED50 of norepinephrine to that in PBZ-DSV. In kind it is functional. In a few lines:
(§2)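 Dog saphenous vein strips in Krebs buffer (pH 7.40, 95% O2/5% CO2, 37 °C), 2 g preload, isometric contraction. After equilibration and maximal NE (10⁻⁴ M) contraction, washed 60 min, exposed to PBZ 10⁻⁷ M for 30 min, washed 60 min. Control cumulative NE curve, then after 45–60 min washout, cumulative agonist curve. Molar ED50; index = ED50 NE / ED50 compound; Emax as % of NE maximum.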

Assay [3] is described as follows: E max value expressed as percent maximum response of the tissue(PBZ-DSV) to norepinephrine. The method, boiled down:
as §2

Assay [4] is described as follows: Ratio of ED50 of norepinephrine to that in rabbit aorta. In kind it is functional. The method, boiled down: as §1
In assay [5] the target is T1, Adrenergic receptor alpha-1 (Rattus norvegicus, UniProt P15823+P23944+P43140).
T1 sequence (P15823 whole entry): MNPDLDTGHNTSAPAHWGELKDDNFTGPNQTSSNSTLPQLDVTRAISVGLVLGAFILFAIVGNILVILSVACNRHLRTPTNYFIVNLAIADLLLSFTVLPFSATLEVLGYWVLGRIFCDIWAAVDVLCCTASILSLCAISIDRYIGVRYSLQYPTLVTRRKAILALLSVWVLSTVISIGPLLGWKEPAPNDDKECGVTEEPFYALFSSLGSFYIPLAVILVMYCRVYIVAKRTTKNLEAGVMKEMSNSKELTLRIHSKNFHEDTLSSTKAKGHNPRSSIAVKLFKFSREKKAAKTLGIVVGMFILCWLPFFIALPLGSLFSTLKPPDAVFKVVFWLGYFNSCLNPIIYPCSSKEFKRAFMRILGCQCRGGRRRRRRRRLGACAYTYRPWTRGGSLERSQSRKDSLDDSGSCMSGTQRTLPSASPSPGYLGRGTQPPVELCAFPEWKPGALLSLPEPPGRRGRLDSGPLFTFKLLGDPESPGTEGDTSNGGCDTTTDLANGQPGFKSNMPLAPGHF
T1 sequence (P23944 whole entry): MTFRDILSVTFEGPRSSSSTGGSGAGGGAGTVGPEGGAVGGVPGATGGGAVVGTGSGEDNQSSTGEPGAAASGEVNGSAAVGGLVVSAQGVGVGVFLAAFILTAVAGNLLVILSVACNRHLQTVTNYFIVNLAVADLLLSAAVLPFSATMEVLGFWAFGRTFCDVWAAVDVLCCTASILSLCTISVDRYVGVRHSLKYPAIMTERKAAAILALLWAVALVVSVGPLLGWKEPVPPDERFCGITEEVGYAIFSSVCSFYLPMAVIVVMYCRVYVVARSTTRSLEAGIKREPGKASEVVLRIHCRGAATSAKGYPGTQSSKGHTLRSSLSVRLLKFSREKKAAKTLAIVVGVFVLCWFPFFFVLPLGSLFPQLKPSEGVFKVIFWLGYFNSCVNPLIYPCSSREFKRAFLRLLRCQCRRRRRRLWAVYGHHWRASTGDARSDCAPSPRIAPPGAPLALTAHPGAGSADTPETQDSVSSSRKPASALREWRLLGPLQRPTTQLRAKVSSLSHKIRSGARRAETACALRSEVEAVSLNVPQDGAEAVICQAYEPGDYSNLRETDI
T1 sequence (P43140 whole entry): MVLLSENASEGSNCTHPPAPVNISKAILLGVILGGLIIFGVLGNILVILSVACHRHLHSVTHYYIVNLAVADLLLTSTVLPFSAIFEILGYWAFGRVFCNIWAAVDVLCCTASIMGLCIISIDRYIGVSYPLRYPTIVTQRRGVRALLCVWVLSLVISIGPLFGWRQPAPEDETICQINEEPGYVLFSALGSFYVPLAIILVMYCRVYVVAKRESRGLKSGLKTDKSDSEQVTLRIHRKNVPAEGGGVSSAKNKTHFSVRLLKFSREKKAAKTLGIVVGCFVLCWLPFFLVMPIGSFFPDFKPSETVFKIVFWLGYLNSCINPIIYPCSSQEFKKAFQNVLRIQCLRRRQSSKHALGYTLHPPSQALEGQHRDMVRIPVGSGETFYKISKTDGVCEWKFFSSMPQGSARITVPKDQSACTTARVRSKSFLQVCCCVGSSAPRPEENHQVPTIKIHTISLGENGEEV
Kind of assay: Binding affinity for alpha-1 adrenergic receptor in rat liver using [3H]prazosin. The method, boiled down:
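Pooled male Sprague–Dawley rat liver membranes (50–150 µg/mL protein) in 50 mM Tris-HCl pH 7.7. [3H]prazosin, 50 min at 25 °C, 1.0 mL final volume; nonspecific binding with phentolamine 10⁻⁵ M. GF/B filtration, scintillation counting. At least four concentrations (10⁻¹⁰–10⁻³ M) run in duplicate; IC50 by logit plot; Ki by Cheng–Prusoff.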

Assay [6] concerns the target T2, Adrenergic receptor alpha-2 (Rattus norvegicus, UniProt P22086+P19328+P22909).
T2 sequence (P22086 whole entry): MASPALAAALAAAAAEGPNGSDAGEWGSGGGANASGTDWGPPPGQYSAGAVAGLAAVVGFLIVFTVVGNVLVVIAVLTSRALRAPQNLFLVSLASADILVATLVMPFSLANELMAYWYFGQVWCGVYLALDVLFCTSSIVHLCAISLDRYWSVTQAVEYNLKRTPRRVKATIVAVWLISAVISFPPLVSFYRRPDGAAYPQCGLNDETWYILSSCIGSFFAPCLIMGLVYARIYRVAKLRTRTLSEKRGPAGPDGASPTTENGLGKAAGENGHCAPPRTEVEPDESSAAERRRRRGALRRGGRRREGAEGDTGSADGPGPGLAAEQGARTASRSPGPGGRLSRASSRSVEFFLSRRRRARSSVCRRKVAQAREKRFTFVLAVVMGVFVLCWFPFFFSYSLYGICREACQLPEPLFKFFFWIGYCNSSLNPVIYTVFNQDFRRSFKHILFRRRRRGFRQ
T2 sequence (P19328 whole entry): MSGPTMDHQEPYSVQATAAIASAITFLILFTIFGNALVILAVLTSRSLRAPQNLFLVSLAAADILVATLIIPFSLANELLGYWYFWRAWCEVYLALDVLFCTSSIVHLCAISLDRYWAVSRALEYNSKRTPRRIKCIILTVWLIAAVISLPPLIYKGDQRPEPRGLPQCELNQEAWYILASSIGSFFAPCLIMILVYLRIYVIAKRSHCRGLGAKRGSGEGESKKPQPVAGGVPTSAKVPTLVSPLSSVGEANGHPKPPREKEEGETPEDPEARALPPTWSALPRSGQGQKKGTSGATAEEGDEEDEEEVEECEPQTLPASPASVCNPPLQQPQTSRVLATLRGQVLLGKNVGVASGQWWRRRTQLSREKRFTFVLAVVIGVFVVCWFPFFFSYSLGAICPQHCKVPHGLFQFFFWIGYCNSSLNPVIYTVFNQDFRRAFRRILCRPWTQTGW
T2 sequence (P22909 whole entry): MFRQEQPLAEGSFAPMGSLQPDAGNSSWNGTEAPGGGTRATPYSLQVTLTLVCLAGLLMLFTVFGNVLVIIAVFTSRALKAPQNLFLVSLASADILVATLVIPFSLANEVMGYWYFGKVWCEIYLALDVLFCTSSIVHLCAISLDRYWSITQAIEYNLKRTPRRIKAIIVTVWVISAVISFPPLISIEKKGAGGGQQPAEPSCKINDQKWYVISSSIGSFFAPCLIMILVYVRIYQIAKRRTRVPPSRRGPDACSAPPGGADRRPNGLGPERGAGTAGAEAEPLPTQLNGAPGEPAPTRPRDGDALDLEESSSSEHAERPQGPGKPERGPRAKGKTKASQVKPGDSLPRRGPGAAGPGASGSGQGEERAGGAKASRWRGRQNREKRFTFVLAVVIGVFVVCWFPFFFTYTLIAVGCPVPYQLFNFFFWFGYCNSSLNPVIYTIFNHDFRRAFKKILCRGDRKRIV
Kind of assay: Binding affinity for alpha-2 adrenergic receptor in rat cortex using [3H]rauwolscine. The method, boiled down:
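Pooled male Sprague–Dawley rat cerebral cortex membranes (50–150 µg/mL protein) in 50 mM Tris-HCl pH 7.7. [3H]rauwolscine, 2 h at 0 °C, 1.0 mL final volume; nonspecific binding with phentolamine 10⁻⁵ M. GF/B filtration, scintillation counting. At least four concentrations (10⁻¹⁰–10⁻³ M) run in duplicate; IC50 by logit plot; Ki by Cheng–Prusoff.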

Structures are written as SMILES.

Turning to `Oc1ccc2c(c1O)CCCC2C1=NCCN1` (racemic), the E max in assay [1] was found to be 114; in assay [3], 102. Besides, the values for the Index in assay [2] and in assay [4] were 184 and 13, respectively.

Consider `Oc1ccc2c(c1O)CCC[C@@H]2C1=NCCN1`, for which the values for the E max in assay [1] and in assay [3] were 94 and 74, respectively. Besides, the Ki (commonly a measure of affinity in units of concentration, obtained from inhibition or displacement) was found to be 817 nM in assay [5] and 28 nM in assay [6]. Also, the Index in assay [2] worked out at 15.4; in assay [4], 1.

With `Oc1ccc2c(c1O)CCC[C@H]2C1=NCCN1`, the E max in assay [1] was found to be 128; in assay [3], 102. The results for the inhibition constant Ki in assay [5] and in assay [6] were 523 nM and 0.55 nM, respectively. Moreover, the values for the Index in assay [2] and in assay [4] were 248 and 29, respectively.
